KCNK3 inh – human KCNK3 channel inhibition, primary screen; B-score at 10 µM; AID 602410; O14649; CHO-KCNK3 thallium flux, FluxOR fluorescence; active compounds read low; 0.84% of 340,000 active;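 active = B-score under library mean minus 4 SD, starting fluorescence ratio at most library mean plus 5 SD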;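 also: more negative B-score means stronger inhibition of thallium flux through KCNK3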
KCNQ1 block – blocks the human KCNQ1 potassium channel. CHO-K1 KCNQ1, FluxOR thallium flux fluorescence; active compounds read high. P51787. AID 2642. B-score at 10 µM. 1.3% of 310,000 active;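 active = compounds whose thallium flux B-score, printed positive for inhibition, exceeds three library SD while starting fluorescence stays within three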;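 also: channel opened by potassium depolarization with thallium stimulus after 20 min compound exposure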
Target sequence (P51787 whole entry, looked up): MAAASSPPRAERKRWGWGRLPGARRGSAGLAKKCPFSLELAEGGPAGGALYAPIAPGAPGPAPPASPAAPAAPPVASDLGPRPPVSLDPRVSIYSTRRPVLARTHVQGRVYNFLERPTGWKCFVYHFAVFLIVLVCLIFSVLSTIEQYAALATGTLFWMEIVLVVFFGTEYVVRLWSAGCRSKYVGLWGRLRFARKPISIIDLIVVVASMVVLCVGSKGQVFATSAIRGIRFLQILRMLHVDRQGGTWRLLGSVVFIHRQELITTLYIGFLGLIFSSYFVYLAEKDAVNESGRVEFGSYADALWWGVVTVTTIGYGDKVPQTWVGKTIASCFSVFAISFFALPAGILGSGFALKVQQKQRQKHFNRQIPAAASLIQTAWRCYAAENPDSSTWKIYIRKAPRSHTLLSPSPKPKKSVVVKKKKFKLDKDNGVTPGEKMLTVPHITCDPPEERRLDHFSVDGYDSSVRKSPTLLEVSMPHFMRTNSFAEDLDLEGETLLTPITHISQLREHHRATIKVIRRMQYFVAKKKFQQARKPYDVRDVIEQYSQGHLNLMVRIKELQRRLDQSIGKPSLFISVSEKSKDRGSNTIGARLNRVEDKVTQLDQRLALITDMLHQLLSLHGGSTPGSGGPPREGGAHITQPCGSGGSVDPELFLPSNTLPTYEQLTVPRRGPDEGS
hERG protect – compounds protecting human hERG from proarrhythmic drug block | Q12809 | CHO-hERG, FluxOR thallium flux, dofetilide IC70 present | activation (rescue from dofetilide block), less the hit threshold, % at 10 µM | 0.51% of 310,000 active | AID 1511;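 active = activation above the mean of controls blocked by dofetilide plus 5 SD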;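 also: thallium influx through hERG after potassium depolarization seen as dye fluorescence rise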
KCNQ1 pot – human KCNQ1 channel potentiation or activation. P51787. CHO-K1 KCNQ1, thallium flux FluxOR fluorescence; active compounds read high. B-score at 10 µM. 0.35% of 310,000 active;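 active = fluorescence ratio B-score, a plate-corrected score, at least three library SD, with initial intensity B-score within 5 SD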
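Assay system: CHO-K1 cells stably expressing KCNQ1. Medium: assay buffer for compound exposure, DMSO matched across wells. Timing: 37 °C overnight plating, 90-min dark dye load, 20-min compound pretreatment. Signal: kinetic FluxOR fluorescence, 10 s baseline plus 110 s post-stimulus.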
KCNK9 block – inhibitors of human KCNK9 two-pore domain potassium channel | HEK293 KCNK9, FluxOR thallium flux fluorescence; active compounds read low | B-score at 10 µM | Q9NPC2 | 1.2% of 310,000 active;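 active = ratio B-score over 3 SD below the library mean, with starting fluorescence within 5 SD of its mean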;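 also: negative B-score means less thallium flux so channel inhibition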
The depositor's hits bear a star; i = inactive; . = not tested or not shown. Sampled rows, rich in hits. Any-hit rate of the full collection: about 3.1%.

SMILES | KCNK3 inh | KCNQ1 block | hERG protect | KCNQ1 pot | KCNK9 block
CCN1CCN(Cc2c(C)[nH]c3ccc(C(=O)OC)cc3c2=O)CC1 | i | i | 5.6* | i | i
CCn1cc(C(=O)OCC(=O)OC2CC(C)CCC2C(C)C)c(=O)c2ccc(C)nc21 (stereo not drawn) | -11.1* | i | -18.2 | i | i
O=C(O)c1ccccc1N/N=C\c1ccnc2ccccc12 | i | i | -9.3 | i | i
O=C1C(=C(I)I)c2ccccc2-c2ccccc21 | -9.41* | . | . | . | .
CCCC1CC(C)(c2csc(Nc3ccc(OCC)cc3)n2)OC1=O (stereo not drawn) | i | i | -2.2 | i | -7.67*
Cc1cccc(NC(=O)CSCC(=O)NCc2ccco2)c1 | i | i | -8.6 | i | i
CC(=O)Nc1ccc(C(=O)c2ccccc2)cc1 | i | i | -8.8 | i | i
O=C(Nc1ccc(Cl)cc1)c1ccc(OCC2CCCO2)cc1 (stereo not drawn) | i | i | -6.0 | i | i
CC(c1ccccc1)n1c(-c2ccc(Cl)cc2)n[nH]c1=S (stereo not drawn) | i | i | 7.8* | i | i
CCOc1ccccc1N(CC(=O)NCCc1ccccc1)C(=O)CCC(=O)Nc1ccccn1 | i | i | -9.2 | i | i
COc1ccc(CCN(C(=O)Cn2nnc3ccccc32)C(C(=O)NCC2CCCO2)c2ccncc2)cc1OC (stereo not drawn) | i | i | 39.3* | i | i
COC(=O)c1ccc(-c2sc3nc(N4CCOCC4)c4c(c3c2N)CCCC4)o1 | . | 6* | -12.1 | i | -9.17*
O=c1[nH]cnc2c1sc1nc(-c3ccccc3)c3c(c12)CCCC3 | i | i | -4.8 | i | i
COc1cccc(-c2nc(N3CCN(C)CC3)c3ccccc3n2)c1O | i | i | -10.1 | i | i
O=C(c1ccco1)N1CCN(C2CC(=O)N(c3ccc(F)c(Cl)c3)C2=O)CC1 (stereo not drawn) | i | i | -5.0 | i | i
CCN(Cc1ccccc1)S(=O)(=O)c1ccc(C(=O)N(CCCN(C)C)c2nc3c(C)c(C)ccc3s2)cc1 | i | 8* | -19.2 | i | i
COc1ccc(OC)c(NC(=O)NNC(=O)COc2ccc(-c3ccccc3)cc2)c1 | i | i | -11.9 | i | i
CCOc1ccc(CCNC(=O)c2cc(-c3ccccc3)c(N3CCOCC3)s2)cc1OCC | i | 6* | -4.7 | i | i
COc1ccc(-[n+]2c(C)cc(/C=C3\Sc4ccccc4N3C)cc2C)cc1 | i | 23* | -45.9 | i | i
COc1cccc(NC(=S)N(CCc2c(C)[nH]c3ccccc23)Cc2cccs2)c1 | -9.23* | . | . | . | .
O=C(C[C@@H]1C/C=C\CCCC(=O)OC[C@@H]2CCCN2C1=O)N[C@@H](CO)Cc1ccccc1 | i | . | . | . | .
C/C(=C\c1ccccc1)CN1CCN(C(C)C)C(CCO)C1 (stereo not drawn) | i | i | 1.4 | i | i
COCCCNC(=S)NNC(=S)Nc1cccc(Cl)c1 | i | 6* | -9.2 | i | i
CCc1ccc(C(C)NC(=O)C2(C)CC2(Br)Br)cc1 (stereo not drawn) | i | i | 4.9* | i | i
Cc1ccc2[nH]c(=O)c(CN(C(=O)c3cccs3)c3ccccc3)cc2c1 | i | i | -3.9 | i | i
SMILES | KCNK3 inh | KCNQ1 block | hERG protect | KCNQ1 pot | KCNK9 block
COC(=O)c1ccc(CN2CCCC(CO)(Cc3ccc(F)cc3F)C2)cc1 (stereo not drawn) | i | i | -3.2 | i | i
Cc1cccc(C(=O)CC(=O)c2cc(Cl)ccc2O)c1 | i | i | 8.8* | i | i
Cc1cc(C)c2sc(N(CCCN(C)C)C(=O)c3ccc(S(=O)(=O)N4CCCc5ccccc54)cc3)nc2c1 | i | 6* | -17.5 | i | i
Oc1c(N=NC(=S)Nc2ccccc2F)c2ccccc2n1Cc1ccc(F)cc1 | i | i | 54.5* | 15* | i
Oc1c(Br)cc(Br)cc1C=Nc1cccc2ncccc12 | i | i | 4.8* | 13* | i
O=C(NC(=S)Nc1nc2ccc(F)cc2s1)c1ccco1 | i | i | 40.0* | 47* | i
CC(C)CCOc1ccc(-c2c(=O)n(OCc3ccc([N+](=O)[O-])cc3)c3ccccc3[n+]2[O-])cc1 | i | i | -3.4 | i | -6.64*
Cc1ccc(C(=O)Nc2sc(C)c(C)c2C(=O)c2ccccc2)cc1 | i | i | -9.6 | i | i
Cc1ccc(C(=O)NCC(=O)NC23CC4CC(CC(C4)C2)C3)cc1 | i | i | -7.3 | i | i
Nc1nc(Cl)cc(N2CCCC2)n1 | i | i | -7.2 | i | i
COc1ccc(NC(=O)CCCn2nc(C)c3c(C)n(-c4ccccc4)nc3c2=O)cc1 | i | i | -8.4 | i | i
CCCn1nc(C(=O)Nc2nnc(CC)s2)c2ccccc2c1=O | i | i | -17.6 | i | i
CC1CC(=O)Nc2ccccc2N1C(=O)Cn1cnc2ccccc2c1=O (stereo not drawn) | i | . | . | . | .
O=C1C(=Cc2cccn2-c2ccc(O)cc2)C(=O)c2ccccc21 | i | i | 4.7* | i | i
COc1cccc(CN(CC(=O)NCc2ccccc2)C(=O)c2csnn2)c1 | i | i | -6.5 | i | i
Cc1ccc(-c2cc(C(=O)N/N=C/c3cccnc3)c3ccccc3n2)cc1C | -9.74* | i | -16.9 | i | i
Cc1nn(-c2ccccc2)c(Cl)c1/C=C1/C(=N)N2N=C(C(C)C)SC2=NC1=O | i | i | -9.8 | i | i
CCc1nc(SCC(=O)NNC(=O)c2ccc(OC)cc2)c2ccccc2n1 | i | i | -0.9 | i | i
Cc1ccnc(NC(=O)CNC(=O)c2ccc3ccccc3c2)c1 | i | i | -19.1 | i | i
COc1ccc(NC(=O)c2sc3nc(C)cc(C)c3c2N)cc1 | i | i | 4.8* | i | i
Cc1ccc(O)c(-c2cc(-c3ccccc3C)[nH]n2)c1 | i | i | -6.8 | i | -7.37*
COC(=O)c1cc(-c2ccc(S(=O)(=O)N3CCCC(C)C3)cc2)c(C(F)(F)F)s1 (stereo not drawn) | i | 6* | -11.7 | i | i
Cc1cccn2c(=O)c3cc(C(=O)NC4CCCCC4)c(=N)n(Cc4ccccc4)c3nc12 | i | 7* | -15.3 | i | i
c1csc(C(c2nnnn2C2CCCCC2)N2CCCC3(CCCCC3)C2)c1 (stereo not drawn) | i | i | -12.8 | i | i
CCOC(=O)c1ccc(NC(=O)COC(=O)c2cccc(Oc3ccccc3)c2)cc1 | i | i | -11.5 | i | i
O=C(c1ccc(N2CCCCCC2)c([N+](=O)[O-])c1)N1CCc2ccccc21 | . | i | -9.2 | i | -7.37*
O=C(COC(=O)C12CC3CC(CC(Br)(C3)C1)C2)Nc1c(F)cccc1F | i | . | . | . | .
CCCCCCOc1ccc(NC(=O)CC2C(=O)N(CC)C(=S)N2Cc2ccco2)cc1 (stereo not drawn) | i | 9* | -23.6 | i | i
Nc1ccc(NC(=O)CCN2CCOCC2)cc1 | i | i | 2.0 | i | i
